Paper PMC11960622 (RSC Advances, 2025)

How the values were obtained:
A549 cells = assay: MTT cytotoxicity assay, A549; format: cell-based; conditions: for IC50: Homo sapiens, A549, 72 h, read-out: IC50 A549; for fold more toxic to A549 cells than VERO normal cells: selectivity VERO/A549
Outline: (§1)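 ATCC cells in RPMI 1640 with 10% heat-inactivated FBS and penicillin/streptomycin, 37 °C, 5% CO2. Trypsinized cells seeded at 1000–2000 per well, grown 24 h, then exposed 72 h to free or Cs/PVA-nanogel-loaded test compound (0.1, 10, 100, 1000 μM). MTT 2 h, formazan dissolved in acidified isopropanol, A570 read. Viability expressed versus control; IC50 derived.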

HCT116 cells = assay: MTT cytotoxicity assay, HCT116; format: cell-based; conditions: for IC50: Homo sapiens, HCT-116, 72 h, read-out: IC50 HCT116; for fold more toxic to HCT-116 cells than normal VERO cells: selectivity VERO/HCT-116
HepG2 cells = assay: MTT cytotoxicity assay, HepG2; format: cell-based; conditions: for IC50: Homo sapiens, HepG2, 72 h, read-out: IC50 HepG2; for fold toxic to HepG-2 cells than ordinary VERO cells: selectivity VERO/HepG-2
Outline: as §1

MCF-7 cells = assay: MTT cytotoxicity assay, MCF-7; format: cell-based; conditions: for IC50: Homo sapiens, MCF7, 72 h, read-out: IC50 MCF-7; for fold more toxic to MCF-7 cells than ordinary VERO cells: selectivity VERO/MCF-7
Outline: as §1

calf thymus DNA = assay: DNA/methyl green assay; conditions: read-out: DNA binding IC50; methyl green displacement, 24 h, pH 7.5
Outline: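 Calf thymus DNA (10 mg) and methyl green (20 mg) in 100 mL 0.05 M Tris–HCl pH 7.5 with 7.5 mM MgSO4, stirred 24 h at 37 °C. Ethanol solutions of test compounds at 10, 100 and 1000 μM were dried under vacuum in wells, then complex added. Incubated at room temperature in the dark; A642.5–645 read at 24 h, normalized to untreated complex; IC50 fitted. Doxorubicin control.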

topo-II enzyme = assay: In vitro topoisomerase II inhibitory activity; format: biochemical; conditions: read-out: Topo-II assay IC50

| SMILES | IC50 (A549 cells) [µM] | fold more toxic to A549 cells than VERO normal cells (A549 cells) [fold] | IC50 (HCT116 cells) [µM] | fold more toxic to HCT-116 cells than normal VERO cells (HCT116 cells) [fold] | IC50 (HepG2 cells) [µM] | fold toxic to HepG-2 cells than ordinary VERO cells (HepG2 cells) [fold] | IC50 (MCF-7 cells) [µM] | fold more toxic to MCF-7 cells than ordinary VERO cells (MCF-7 cells) [fold] | IC50 (calf thymus DNA) [µM] | IC50 (topo-II enzyme) [µM] |
| --- | --- | --- | --- | --- | --- | --- | --- | --- | --- | --- |
| NC1=NC(=NS(=O)(=O)c2ccc(N)cc2)NC(=O)C1N=Nc1ccccc1C(=O)O (stereo not drawn) [Compound 4, 2-((4-Amino-2-(((4-aminophenyl)sulfonyl)imino)-6-oxo-1,2,5,6-tetrahydropyrimidin-5-yl)diazenyl)-benzoic acid] | 5.5 ± 0.5 | 10.44 | 9.77 ± 1.1 | 5.88 | 7.12 ± 0.5 | 8.07 | 7.85 ± 0.5 | 7.32 | 36 ± 3.5 | 1.2 ± 0.4 |
| NC1=NN(C(=O)C=Cc2ccccc2)C(=O)C1N=Nc1ccccc1C(=O)O (stereo not drawn) [Compound 2, 2-((3-Amino-1-cinnamoyl-5-oxo-4,5-dihydro-1H-pyrazol-4-yl)diazenyl)benzoic acid] | 6.3 ± 0.5 | 9.48 | 10.6 ± 1.5 | 5.63 | 8.8 ± 0.5 | 6.78 | 8.3 ± 0.5 | 7.19 | 37 ± 3.9 | 1.31 ± 0.4 |
| COc1cccc2c1C(=O)c1c(O)c3c(c(O)c1C2=O)C[C@@](O)(C(=O)CO)C[C@@H]3O[C@H]1C[C@H](N)[C@H](O)[C@H](C)O1 [Doxorubicin, reference compound] | 8.54 ± 0.8 |  |  |  |  |  |  |  | 31.3 ± 1.8 | 0.94 ± 0.4 |
| NC1=NN(c2ccc([N+](=O)[O-])cc2[N+](=O)[O-])C(=O)C1N=Nc1ccccc1C(=O)O (stereo not drawn) [Compound 3, 2-((3-Amino-1-(2,4-dinitrophenyl)-5-oxo-4,5-dihydro-1H-pyrazol-4-yl)diazenyl)benzoic acid] | 6.1 ± 0.5 | 8.92 | 11 ± 1.1 | 4.95 | 8.95 ± 0.5 | 6.08 | 8.65 ± 0.8 | 6.29 | 38.6 ± 3.8 | 1.49 ± 0.4 |
